Results on 30 molecules are retold here after ChEMBL document CHEMBL3994644, “Discovery of AAT-008, a novel, potent, and selective prostaglandin EP4 receptor antagonist” (Bioorg Med Chem Lett, 2017).

The target in data set [1] is T1, Prostaglandin E2 receptor EP4 subtype (Homo sapiens, UniProt P35408). The experiment in a line: Antagonist activity at human EP4 receptor expressed in HEK293 cells assessed as inhibition of PGE2-induced cAMP level by HTS assay. It is filed as functional, cell-based. The note with it: for Kb: read-out: pA2 (converted). For orientation: cAMP levels reflect the balance of adenylyl cyclase and phosphodiesterase activity.
T1 sequence (P35408 whole entry): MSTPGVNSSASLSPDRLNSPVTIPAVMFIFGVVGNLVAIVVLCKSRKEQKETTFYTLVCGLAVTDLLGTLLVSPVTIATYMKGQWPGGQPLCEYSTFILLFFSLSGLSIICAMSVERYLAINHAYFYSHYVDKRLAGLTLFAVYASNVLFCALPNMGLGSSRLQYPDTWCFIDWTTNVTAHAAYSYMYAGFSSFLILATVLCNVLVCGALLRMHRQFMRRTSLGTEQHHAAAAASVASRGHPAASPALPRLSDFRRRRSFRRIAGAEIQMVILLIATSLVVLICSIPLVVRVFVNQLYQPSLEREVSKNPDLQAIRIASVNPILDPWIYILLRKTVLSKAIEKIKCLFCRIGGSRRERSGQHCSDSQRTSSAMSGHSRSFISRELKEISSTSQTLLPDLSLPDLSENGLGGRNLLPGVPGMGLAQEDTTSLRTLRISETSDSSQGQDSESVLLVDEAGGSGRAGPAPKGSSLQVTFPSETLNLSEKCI

Data set [2] in a line: Apparent permeability from apical to basolateral side in human Caco2 cells. It counts as ADME, cell-based. The note with it: Caco-2. Summed up:
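Caco-2 monolayer permeability (Papp, apical to basolateral) was measured under constant pH, with the apical side at pH 6.5 and the basolateral side at pH 7.4.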

The target of data set [3] is Prostaglandin E2 receptor EP2 subtype (Homo sapiens, UniProt P43116). As to the kind of experiment: Antagonist activity at human EP2 receptor.
Sequence of Prostaglandin E2 receptor EP2 subtype (P43116 whole entry): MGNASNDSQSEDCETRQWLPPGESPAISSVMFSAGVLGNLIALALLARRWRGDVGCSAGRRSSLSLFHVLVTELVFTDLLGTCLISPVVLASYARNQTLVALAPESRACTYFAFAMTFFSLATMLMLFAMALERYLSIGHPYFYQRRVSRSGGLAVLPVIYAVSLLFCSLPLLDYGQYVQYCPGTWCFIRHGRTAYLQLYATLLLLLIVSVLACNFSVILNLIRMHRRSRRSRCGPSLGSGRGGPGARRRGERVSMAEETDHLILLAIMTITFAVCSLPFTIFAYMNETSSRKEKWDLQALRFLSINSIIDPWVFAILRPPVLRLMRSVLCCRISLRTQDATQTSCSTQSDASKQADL
Data set [4] has as its system Rattus norvegicus. The experiment in a line: Analgesic activity in po dosed rat assessed as inhibition of carrageenan-induced mechanical hyperalgesia measured at 1 hr post dose. It is filed as functional. The note with it: read-out: MED. In a few lines: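 Rats dosed orally. Mechanical hyperalgesia was induced with carrageenan and assessed 1 h post dose. The value is the minimum effective dose (MED, mg/kg PO).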

Data set [5] concerns the target T2, Prostaglandin E2 receptor EP3 subtype (Homo sapiens, UniProt P43115).
T2 sequence (P43115 whole entry): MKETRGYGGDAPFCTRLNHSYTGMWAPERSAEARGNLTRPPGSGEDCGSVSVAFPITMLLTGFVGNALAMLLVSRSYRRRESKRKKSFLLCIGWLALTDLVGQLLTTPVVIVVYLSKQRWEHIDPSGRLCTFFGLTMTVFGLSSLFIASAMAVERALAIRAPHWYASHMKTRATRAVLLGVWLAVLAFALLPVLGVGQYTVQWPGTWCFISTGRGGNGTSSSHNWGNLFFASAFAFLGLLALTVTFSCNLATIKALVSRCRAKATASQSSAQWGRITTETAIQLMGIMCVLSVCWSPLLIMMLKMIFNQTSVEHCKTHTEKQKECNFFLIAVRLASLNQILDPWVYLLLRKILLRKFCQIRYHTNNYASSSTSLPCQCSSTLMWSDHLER
The experiment in a line: Antagonist activity at human EP3 receptor.

The target in data set [6] is T3, Prostaglandin E2 receptor EP1 subtype (Homo sapiens, UniProt P34995).
T3 sequence (P34995 whole entry): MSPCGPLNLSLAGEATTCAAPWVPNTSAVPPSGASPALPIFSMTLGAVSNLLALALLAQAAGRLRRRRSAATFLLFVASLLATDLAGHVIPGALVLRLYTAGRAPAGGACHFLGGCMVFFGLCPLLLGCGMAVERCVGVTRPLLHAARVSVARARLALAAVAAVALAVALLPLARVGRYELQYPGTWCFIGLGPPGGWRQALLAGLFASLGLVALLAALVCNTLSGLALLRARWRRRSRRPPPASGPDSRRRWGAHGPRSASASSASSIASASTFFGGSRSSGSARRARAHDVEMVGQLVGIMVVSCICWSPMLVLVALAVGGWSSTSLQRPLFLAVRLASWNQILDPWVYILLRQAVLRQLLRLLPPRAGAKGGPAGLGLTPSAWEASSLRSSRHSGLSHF
The experiment in a line: Antagonist activity at human EP1 receptor.

Data set [7] is described as follows: Half life in human liver microsomes. It counts as ADME, microsome. On the technique in general: Liver microsomes are a subcellular fraction often used to study metabolism.
Data set [8] addresses T1, Prostaglandin E2 receptor EP4 subtype. The experiment in a line: Displacement of [3H]PGE from human EP4 receptor expressed in HEK293 cell membranes. Summed up: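 Membrane binding assay using [3H]PGE2 with membranes from HEK-293 cells expressing human EP4. The value is expressed as Ki.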
Data set [9] can be described thus: Solubility of the compound in pH 6.5 PBS. It is filed as physicochemical.

With `C[C@H](NC(=O)c1cc(Cl)cnc1Oc1cc(F)cc(F)c1)c1ccc(C(=O)O)cc1`, the IC50 in [1] is less than 50 nM.
Turning to `C[C@H](NC(=O)c1cc(Cl)ccc1Oc1cccc(F)c1)c1ccc(C(=O)O)cc1`, the Papp A→B in [2] stood at 41.9 ×10⁻⁶ cm/s. The IC50 in data set [1] was 30.6 nM; in [3] it was 1620 nM; in data set [5], greater than 20000 nM; in data set [6], greater than 20000 nM; in data set [8], 8.76 nM. The Kb in data set [1] was 1.26 nM. Besides, in data set [4], the minimal effective dose is 10 mg/kg. In addition, the half-life in [7] was greater than 2 h.
`C[C@H](NC(=O)c1cc(Cl)cnc1Oc1cccc(OC(F)(F)F)c1)c1ccc(C(=O)O)cc1`: the IC50 in [1] turned out to be 1790 nM.
The same measure, in the same setting: in the case of `C[C@H](NC(=O)c1cc(Cl)cnc1Oc1cncc(F)c1)c1ccc(C(=O)O)cc1` it was 175 nM; in that of `C[C@H](NC(=O)c1cc(Cl)cnc1Oc1ccccc1Cl)c1ccc(C(=O)O)cc1`, 93.5 nM.
As for `O=C(O)c1ccc(CNC(=O)c2cc(F)ccc2Oc2ccc(F)cc2)cc1`, the Papp A→B in [2] was 36.3 ×10⁻⁶ cm/s. For the same molecule, the IC50 was 317 nM in [1]; 236 nM in [3]; greater than 20000 nM in data set [5]; greater than 20000 nM in data set [6]; 124 nM in [8].
Consider `O=C(O)c1ccc(CNC(=O)c2cc(Cl)ccc2Oc2ccc(F)cc2)cc1`, for which the Papp A→B in [2] was determined as 51.4 ×10⁻⁶ cm/s. Moreover, the IC50 in data set [1] amounted to 101 nM; in data set [8] it was 21.6 nM.
In the case of `C[C@H](NC(=O)c1cc(Cl)cnc1Oc1ccc(F)c(F)c1)c1ccc(C(=O)O)cc1`, the IC50 in data set [1] is less than 50 nM.
`C[C@H](NC(=O)c1cc(Cl)ccc1Oc1cccc(Cl)c1)c1ccc(C(=O)O)cc1`: the IC50 in data set [1] amounted to 41.1 nM.
Take `O=C(O)c1ccc(CNC(=O)c2cc(Cl)cnc2Oc2ccc(F)cc2)cc1`: the Papp A→B in data set [2] turned out to be 20.1 ×10⁻⁶ cm/s. Besides, the IC50 in [1] is 254 nM; in [3], 1290 nM; in data set [5], greater than 20000 nM; in data set [6] it was greater than 20000 nM; in data set [8] it was 37.9 nM.
With `C[C@H](NC(=O)c1cc(F)cnc1Oc1ccc(F)cc1)c1ccc(C(=O)O)cc1`, the Papp A→B in data set [2] came to 30.2 ×10⁻⁶ cm/s. For the same molecule, the figures for the IC50 in data set [1] and in [8] were 143 nM and 28.7 nM, respectively.
Turning to `C[C@H](NC(=O)c1cc(Cl)cnc1Oc1cccc(F)c1F)c1ccc(C(=O)O)cc1`, the IC50 in data set [1] is less than 50 nM.
Consider `CSc1cccc(Oc2ncc(Cl)cc2C(=O)N[C@@H](C)c2ccc(C(=O)O)cc2)c1`, for which the IC50 in data set [1] worked out at 400 nM.
On to `C[C@H](NC(=O)c1cc(Cl)cnc1Oc1cc(F)ccc1F)c1ccc(C(=O)O)cc1`, for which, in data set [1], the IC50 was less than 50 nM.
Consider `C[C@H](NC(=O)c1cc(Cl)cnc1Oc1cccc(C(F)(F)F)c1)c1ccc(C(=O)O)cc1`, for which the IC50 in data set [1] is 60.4 nM.
Consider `O=C(NCc1ccc(C(=O)NS(=O)(=O)c2cccc(Cl)c2)cc1)c1cccc(OCc2nc3cc(F)ccc3s2)c1`, for which the IC50 in [1] came out at 302 nM.
On the same count and under the same terms, in the case of `COc1cccc(Oc2ncc(Cl)cc2C(=O)N[C@@H](C)c2ccc(C(=O)O)cc2)c1` it was 340 nM.
Consider `CCC(NC(=O)c1cc(F)cnc1Oc1ccc(F)cc1)c1ccc(C(=O)O)cc1` (racemic), for which the Papp A→B in [2] is 20.1 ×10⁻⁶ cm/s. Besides, the IC50 in data set [8] was 181 nM.
As to `CC(C)(NC(=O)c1cc(F)cnc1Oc1ccc(F)cc1)c1ccc(C(=O)O)cc1`, the Papp A→B in data set [2] was found to be 36.3 ×10⁻⁶ cm/s. In data set [8], this molecule came in with an IC50 of 545 nM.
`C[C@H](NC(=O)c1cc(Cl)cnc1Oc1ccccc1F)c1ccc(C(=O)O)cc1`: the IC50 in [1] was found to be 61.4 nM.
On to `C[C@H](NC(=O)c1cc(Cl)cnc1Oc1cncc(Cl)c1)c1ccc(C(=O)O)cc1`, for which the half-maximal inhibitory concentration (IC50) in data set [1] turned out to be 137 nM.
As to `Cc1ccc(C(=O)NCc2ccc(C(=O)O)cc2)c(Oc2ccc(F)cc2)n1`, the IC50 in [1] was greater than 5000 nM.
Take `C[C@H](NC(=O)c1cc(Cl)cnc1Oc1ccc(F)cc1)c1ccc(C(=O)O)cc1`: in [2], the Papp A→B was 30.3 ×10⁻⁶ cm/s. Further, the IC50 in data set [1] was 25.9 nM; in [3] it was 4360 nM; in data set [5] it was greater than 20000 nM; in [6] it was greater than 20000 nM; in data set [8], 9.68 nM. The Kb in data set [1] was 2.45 nM. The minimal effective dose in data set [4] was found to be 10 mg/kg. Also, in [7], the half-life was greater than 2 h.
`Cc1cnc(Oc2ccc(F)cc2)c(C(=O)NCc2ccc(C(=O)O)cc2)c1`: the IC50 in data set [1] is 2940 nM.
`O=C(O)c1ccc(CNC(=O)c2cc(F)cnc2Oc2ccc(F)cc2)cc1` registered a solubility in data set [9] greater than 10 µM. The Papp A→B in data set [2] amounted to 25.3 ×10⁻⁶ cm/s. The IC50 in [1] was 575 nM; in [3] it was greater than 20000 nM; in [5] it was greater than 20000 nM; in [6], greater than 20000 nM; in data set [8] it was 104 nM. The half-life in [7] was greater than 2 h. This molecule also returned a Ki in [8] of 73 nM.
Consider `C[C@H](NC(=O)c1cc(Cl)cnc1Oc1cccc(Cl)c1)c1ccc(C(=O)O)cc1`, for which the IC50 in data set [1] stood at 21.8 nM; in data set [8], 5.02 nM. For the same molecule, the half-life in [7] is greater than 2 h.
Take `C[C@H](NC(=O)c1cc(Cl)cnc1Oc1ccc(Cl)cc1)c1ccc(C(=O)O)cc1`: the IC50 in [1] came to 94.3 nM.
As to `C[C@@H](NC(=O)c1cc(Cl)cnc1Oc1ccc(F)cc1)c1ccc(C(=O)O)cc1`, the Papp A→B in data set [2] worked out at 25.3 ×10⁻⁶ cm/s. In addition, the IC50 in data set [1] turned out to be 1210 nM.
`O=C(O)c1ccc(CNC(=O)c2cccc(OCc3nc4cc(F)ccc4s3)c2)cc1` returned a solubility in data set [9] greater than 10 µM. In addition, the IC50 in data set [1] stood at 370 nM. The molecule also showed a half-life in data set [7] greater than 2 h.
Regarding `C[C@H](NC(=O)c1cc(Cl)ccc1Oc1ccc(F)cc1)c1ccc(C(=O)O)cc1`, the Papp A→B in data set [2] amounted to 32.4 ×10⁻⁶ cm/s. Moreover, the IC50 in data set [1] was 38.2 nM; in data set [3], 709 nM; in data set [5], greater than 20000 nM; in data set [6], greater than 20000 nM; in data set [8], 6.59 nM. Further, the Kb in data set [1] was 1.78 nM. Moreover, the minimal effective dose in data set [4] is 10 mg/kg. For the same molecule, in data set [7], the half-life is greater than 2 h.

As a reminder, the IC50 is the concentration that gives 50% inhibition. Usually Papp A→B stands for the apparent permeability from the apical to the basolateral side of a cell layer. The term half-life denotes the time in which the quantity being followed falls by half. A low value points to rapid decline. Usually solubility stands for the dissolved amount per volume that the medium holds. As a reminder, the Ki is a dissociation constant, usually derived from enzyme kinetics or from competition with a known ligand. A high value points to weaker binding.
